Measurements from ChEMBL document CHEMBL1157165, “Design and synthesis of dual inhibitors of HIV reverse transcriptase and integrase: introducing a diketoacid functionality into delavirdine” (Bioorg Med Chem, 2008).

System: not listed separately
Experiment: Inhibition of HIV integrase expressed in Escherichia coli BL21
Parameters: species or system Human immunodeficiency virus
Outline: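 IN made in E. coli BL21(DE3) by IPTG induction. 600 nM IN stock in 10 mM HEPES pH 7.5, 10 mM MnCl2, 1 mM DTT, 10% glycerol, BSA, Brij-35, preincubated with compound or DMSO 10 min at room temperature. Reaction started with annealed 5'-biotin/3'-cy5 duplex (50 nM stock), 2 h at 37 °C. Product captured on streptavidin plate, washed with NaOH denaturing buffer, eluted in formamide, fluorescence read.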
Work on CC(C)Nc1cccnc1N1CCN(C(=O)c2cc3cccc(C(=O)/C=C(\O)C(=O)O)c3[nH]2)CC1 yielded an IC50 greater than 100 µM. With CC(C)Nc1cccnc1N1CCN(C(=O)c2[nH]c3ccc(C(=O)/C=C(\O)C(=O)O)cc3c2Br)CC1 the IC50 was 3.9 µM. For CC(C)Nc1cccnc1N1CCN(C(=O)c2[nH]c3c(C(=O)/C=C(\O)C(=O)O)cccc3c2Br)CC1, the IC50 was 75 µM. With CC(C)Nc1cccnc1N1CCN(C(=O)c2[nH]c3ccc(C(=O)/C=C(\O)C(=O)O)cc3c2Cl)CC1 the IC50 was 4.7 µM. In the case of CC(C)Nc1cccnc1N1CCN(C(=O)c2[nH]c3c(C(=O)/C=C(\O)C(=O)O)cccc3c2Cl)CC1, the IC50 is reported as greater than 100 µM. With CC(C)Nc1cccnc1N1CCN(C(=O)c2cc3cc(C(=O)/C=C(\O)C(=O)O)ccc3[nH]2)CC1 the IC50 was 11 µM. CC(C)Nc1cccnc1N1CCN(C(=O)c2cc3cc(NS(C)(=O)=O)ccc3[nH]2)CC1 [DELAVIRDINE] gave an IC50 greater than 100 µM.

System: Human immunodeficiency virus 1
Experiment: Antiviral activity against HIV1 by cell-based assay
Format: functional, organism-based
Outline: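 Cytoprotection assay: CEM-SS cells or human PBMCs mixed with HIV-1 strain IIIB or RF in presence of compound, 6 days. Virus pre-titered to give 70–95% loss of viability in virus-control wells; cell, toxicity and colorimetric controls included. Viability by MTS or XTT dye reduction; EC50 = concentration inhibiting virus replication by 50%.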
CC(C)Nc1cccnc1N1CCN(C(=O)c2cc3cccc(C(=O)/C=C(\O)C(=O)O)c3[nH]2)CC1 gave an EC50 greater than 10 µM. In the case of CC(C)Nc1cccnc1N1CCN(C(=O)c2[nH]c3ccc(C(=O)/C=C(\O)C(=O)O)cc3c2Br)CC1, the EC50 is reported as 0.79 µM. Molecule CC(C)Nc1cccnc1N1CCN(C(=O)c2[nH]c3c(C(=O)/C=C(\O)C(=O)O)cccc3c2Br)CC1 has an EC50 greater than 10 µM. CC(C)Nc1cccnc1N1CCN(C(=O)c2[nH]c3ccc(C(=O)/C=C(\O)C(=O)O)cc3c2Cl)CC1 gave an EC50 of 0.98 µM. CC(C)Nc1cccnc1N1CCN(C(=O)c2[nH]c3c(C(=O)/C=C(\O)C(=O)O)cccc3c2Cl)CC1 showed an EC50 greater than 10 µM. Molecule CC(C)Nc1cccnc1N1CCN(C(=O)c2cc3cc(C(=O)/C=C(\O)C(=O)O)ccc3[nH]2)CC1 has an EC50 of 0.52 µM. CC(C)Nc1cccnc1N1CCN(C(=O)c2cc3cc(NS(C)(=O)=O)ccc3[nH]2)CC1 [DELAVIRDINE] gave an EC50 of 0.021 µM.

Target: not listed separately
Experiment: Inhibition of HIV reverse transcriptase
Parameters: species or system Human immunodeficiency virus
Outline: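 Scintillation proximity assay: beads carry a biotin-linked poly(A) template with oligo(T) primer. Reaction incubated 3 h at 37 °C, stopped with stop buffer, counted 1 min per sample on a beta counter; IC50 reported.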
For CC(C)Nc1cccnc1N1CCN(C(=O)c2cc3cccc(C(=O)/C=C(\O)C(=O)O)c3[nH]2)CC1, the IC50 was greater than 100 µM. CC(C)Nc1cccnc1N1CCN(C(=O)c2[nH]c3ccc(C(=O)/C=C(\O)C(=O)O)cc3c2Br)CC1 gave an IC50 of 0.12 µM. CC(C)Nc1cccnc1N1CCN(C(=O)c2[nH]c3c(C(=O)/C=C(\O)C(=O)O)cccc3c2Br)CC1 gave an IC50 greater than 100 µM. Molecule CC(C)Nc1cccnc1N1CCN(C(=O)c2[nH]c3ccc(C(=O)/C=C(\O)C(=O)O)cc3c2Cl)CC1 has an IC50 of 1.1 µM. CC(C)Nc1cccnc1N1CCN(C(=O)c2[nH]c3c(C(=O)/C=C(\O)C(=O)O)cccc3c2Cl)CC1 gave an IC50 greater than 100 µM. With CC(C)Nc1cccnc1N1CCN(C(=O)c2cc3cc(C(=O)/C=C(\O)C(=O)O)ccc3[nH]2)CC1 the IC50 was 0.0059 µM. For CC(C)Nc1cccnc1N1CCN(C(=O)c2cc3cc(NS(C)(=O)=O)ccc3[nH]2)CC1 [DELAVIRDINE], the IC50 was 0.036 µM.
